Bioassay records (PubChem)
Only some compounds are listed: those with a hit (about 3.7% of all), similar ones and a draw of the others.
rCAG binder = molecules binding r(CAG) RNA repeats. r(CAG) RNA repeat, TO-PRO-1 dye displacement fluorescence. inhibition, % at 3 µM. hit rate 1.3% among 370,000. AID 651821;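 active = inhibition above the plate cutoff, the mean of all test compounds on that plate plus 3 SD, cut at about 35% in these data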;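 note: higher means more dye released from RNA so lower well fluorescence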
TAAR1 ag = agonists of human TAAR1; Q96RJ0; CHO RD-HGA16 TAAR1, Fluo-8 calcium fluorescence; vehicle wells 0%, saturating PEA agonist 100%; activation, % at 3 µM; hit rate 0.99% among 360,000; AID 624467;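 active = activation above the mean activation of all test compounds in the run plus 3 SD, cut at about 38% in these data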
Target sequence (Q96RJ0 whole entry, looked up): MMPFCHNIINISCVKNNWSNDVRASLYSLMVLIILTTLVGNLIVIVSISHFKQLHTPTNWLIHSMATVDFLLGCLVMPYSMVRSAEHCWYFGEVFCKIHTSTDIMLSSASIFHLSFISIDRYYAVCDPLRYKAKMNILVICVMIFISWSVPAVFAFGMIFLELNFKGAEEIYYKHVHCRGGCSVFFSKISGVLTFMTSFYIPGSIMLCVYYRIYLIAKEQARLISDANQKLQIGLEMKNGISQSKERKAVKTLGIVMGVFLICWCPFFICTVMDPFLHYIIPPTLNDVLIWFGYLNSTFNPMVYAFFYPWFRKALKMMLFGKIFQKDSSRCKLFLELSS
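Assay system – CHO-derived RD-HGA16 cells with stable Gα16 and human TAAR1 · Compound dosing – one-point dosing at 3 µM (nominal) · Incubation – 17-24 h seeding, 75 min 37 °C dye, 30 min RT · Measured by – kinetic Fluo-8 calcium fluorescence · Control set – DMSO vehicle as 0%, PEA at EC100 as 100% · Repeats – single well for each compound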
core dimer inh = HCV core protein dimerization inhibition; AID 1899; hit rate 0.33% among 300,000; TR-FRET GST/Flag-core106 dimerization, 1536-well; inhibition, % at 5 µM;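 active = inhibition above the mean of all tested compounds plus 3 SD, set per screening campaign, cut at about 45% in these data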
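System – GST-tagged and Flag-tagged HCV core protein residues 1-106 · Repeats – one well for each compound · Technique – TR-FRET 671 and 617 nm emission · Doses – one concentration, 5 µM, in 0.5% DMSO · Times – 4 h, 22.5 °C incubation · Also added – Eu donor and XL665 acceptor anti-tag antibodies · Measure – percent inhibition of core106 dimerization signal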
NS3 helicase inh = blocks Hepatitis C virus NS3 helicase unwinding; NS3 helicase DNA unwinding, Cy5 molecular beacon fluorescence; inhibition, % at 10.9 µM; hit rate 0.56% among 290,000;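 active = inhibition above the mean of all tested compounds plus 3 SD, set per campaign, cut at about 35% in these data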
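Measured by: Cy5 fluorescence, 0 and 60 min reads / Assay system: NS3 helicase fragment of HCV / Control set: low DMSO, high thioflavine S at 110 µM / Times: 1 h reaction at 25 °C, ATP-initiated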
TAAR1 antag = human TAAR1 antagonism. Q96RJ0. hit rate 1.5% among 360,000. CHO RD-HGA16 TAAR1, Fluo-8 calcium fluorescence, antagonist. inhibition, % at 3 µM. AID 624466;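 active = inhibition above a per-plate cutoff, the mean inhibition of test compounds on that plate plus 3 SD, cut at about 49% in these data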
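Assay system: RD-HGA16 CHO cells with stable hTAAR1 and Gα16 / Reagent: EC80 β-phenethylamine stimulus / Doses: 3 µM, single point / Timing: dye loading 75 min at 37 °C, then 30 min room temperature / Measured by: Fluo-8 intracellular calcium dye fluorescence, real-time kinetic reads / Controls: vehicle wells and EC80 agonist wells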
NS3 helicase cf = HCV NS3 helicase inhibition, confirmation assay. shares compounds with NS3 helicase inh. NS3 helicase DNA unwinding, Cy5 molecular beacon fluorescence. inhibition, % at 10.9 µM. hit rate 31% among 1,600. AID 1943;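 active = inhibition above the mean of all tested compounds plus 3 SD, cutoff set per campaign, cut at about 36% in these data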
FID counter trip = intercalator displacement, NS3 helicase counter-screen; hit rate 4% among 1,600; shares compounds with NS3 helicase inh; inhibition, % at 7.9 µM; DNA fluorescent intercalator displacement, fluorescence; AID 1945; in the data active = inhibition above about 37%;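 note: higher means more displacement of ethidium bromide from the DNA hairpin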
FID counter DR = DNA intercalator displacement in dose response | AID 2172 | fluorescent intercalator displacement from DNA, fluorescence | 120 tested, under 10 active | IC50, µM | shares compounds with NS3 helicase inh; call rule not given here
Numbers stand for hits; . = inactive; / = no result given.

SMILES | rCAG binder | TAAR1 ag | core dimer inh | NS3 helicase inh | TAAR1 antag | NS3 helicase cf | FID counter trip | others
COC(=O)[C@]12C[C@H](CC(=O)N3CCN(C(=O)c4ccco4)CC3)C(=O)N(Cc3ccco3)C1=C[C@H](COCc1ccccc1)O[C@@H]2C | . | / | / | / | / | / | /
CCNC(=S)Nc1cccc(S(=O)(=O)Nc2ccccc2OC)c1 | . | . | . | . | . | / | /
Cc1nnc(-c2ccco2)c2cn(-c3cccc(Br)c3)nc12 | . | . | . | 39 | . | . | .
Cc1cc(O)cc(=O)n1-c1ccc(OC(F)F)cc1 | . | . | / | / | . | / | /
O=C(CC1SC(=O)N(c2ccccc2)C1=O)Nc1cccc2ccccc12 (configuration not stated) | . | . | . | 46 | . | . | .
O=C(NCC1CCCO1)c1cc(S(=O)(=O)N2CCCC2)c(Cl)cc1Cl (configuration not stated) | . | . | . | 83 | . | . | .
COc1ccccc1CCC[C@H](CCS(=O)(=O)C(C)C)CC1CCCCC1 | . | / | / | / | / | / | /
C#CCNC(=O)C[C@H]1C[C@@]2(C(=O)OC)C(=C[C@H](C(C)C)O[C@@H]2C2CC2)N(Cc2ccc3c(c2)OCO3)C1=O | . | / | / | / | / | / | /
CCOC(=O)Nc1ccc([N+](=O)[O-])cc1OC | . | . | . | 42 | . | . | .
Cc1cc(C2=NNC(=NCc3ccccc3)SC2)c(C)n1-c1c(C)n(C)n(-c2ccccc2)c1=O | . | . | / | 36 | . | . | .
COc1cc2c(cc1NC(=O)CSc1nnc(-c3cccnc3)n1-c1ccc(Br)cc1)oc1ccccc12 | . | / | / | / | / | / | /
CCn1nc(NS(=O)(=O)c2ccc([N+](=O)[O-])cc2)c2cc3cc(C)ccc3nc21 | . | . | . | . | . | / | /
CCOC(=O)c1cc2c(=O)n3ccccc3nc2n(Cc2ccco2)c1=NC(=O)c1ccc(OC)cc1OC | . | . | . | 51 | . | . | .
COC(=O)C1CN(Cc2ccc(C)cc2)CCS(=O)(=O)N1Cc1cn(Cc2ccc(C)cc2)nn1 (configuration not stated) | . | / | / | / | / | / | /
CC(=O)c1sc2nc(-c3ccco3)ccc2c1N | . | . | . | 68 | . | 46 | .
COCCn1c(=O)[nH]c(=O)c2c1nc(-c1ccc(-c3ccc(Cl)cc3[N+](=O)[O-])o1)n2Cc1ccccc1 | . | . | 55 | 36 | . | . | .
COc1ccc(CCNC(=O)c2cc3c(=O)n4cccc(C)c4nc3n(Cc3ccco3)c2=N)cc1OC | . | . | . | 38 | . | . | .
CC(=O)N1CCN(C(=O)CN2C(=O)CC(C)(C)S(=O)(=O)c3ccccc32)CC1 | . | / | / | / | / | / | /
Cc1scc(C(=O)N/N=C/c2ccc([N+](=O)[O-])o2)c1C | . | . | . | 43 | . | . | .
C[C@@H]1CCN(C2CC2)S(=O)(=O)c2c(cccc2N2CCC[C@@H]2C)O1 | . | / | / | / | / | / | /
CCOc1ccc(NC(=O)CC2SC(=O)N(c3ccccc3)C2=O)cc1 (configuration not stated) | . | . | . | 38 | . | . | .
CCC(C)NC(=O)c1cc2cc3ccc(OC)cc3nc2o1 (configuration not stated) | . | . | . | 38 | . | . | .
C/C(=N\NC(=O)CC1(C)OCCO1)c1cccs1 | . | . | . | 46 | . | . | .
COC(=O)[C@]12C[C@H](CC(=O)NCCc3ccccc3OC)C(=O)N(Cc3cccc4ccccc34)C1=C[C@H](COCc1ccccc1)O[C@@H]2C | . | / | / | / | / | / | /
c1ccc(Cc2cnc(N3CCN(Cc4csc5ccccc45)CC3)nc2)cc1 | . | . | / | / | . | / | /
CC(C)CNC(=O)OCc1cn(Cc2ccc(C(F)(F)F)cc2)nn1 | . | / | / | / | / | / | /
COc1ccc2[nH]c3c(=O)n(CCCC(=O)NC4CCCCC4C)c(=S)[nH]c3c2c1 (configuration not stated) | . | . | . | 42 | . | 40 | . | FID counter DR=.
O=C(/C=C\c1ccc(-c2ccccc2)o1)c1ccccc1 | . | . | . | 40 | . | . | 53
COc1cc(C(=O)Nc2ccc(S(=O)(=O)Nc3cc(C)nc(C)n3)cc2)cc(OC)c1OC | . | . | . | . | . | / | /
CCCCn1c(N)c(NCCC(C)C)c(=O)[nH]c1=O | . | . | . | 45 | . | . | .
